Data on one compound can be found in ChEMBL document CHEMBL4270546, “A novel Anti-Cancer Stem Cells compound optimized from the natural symplostatin 4 scaffold inhibits Wnt/β-catenin signaling pathway” (Eur J Med Chem, 2018).

In general, IC50 refers to the point on the concentration scale where inhibition reaches its midpoint.

Calls of active or inactive are those of the source. The calls are words filed in the database; no cut-off is given here.

The species named for series [1] is Homo sapiens. The experiment in a line: Inhibition of Wnt/beta-catenin signaling pathway in human A375 cells assessed as reduction in STAT3 phosphorylation after 48 hrs by Western blot analysis. It is filed as cell-based. Put shortly:
(§1)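 A375 cells exposed to compound at several concentrations for 48 h; lysates immunoblotted for STAT3, p-STAT3, β-catenin and c-Myc.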
In general terms: In western blotting, separated proteins are transferred to a membrane and probed.

In series [2] the test system is A-375. The series can be described thus: Inhibition of colony formation in human A375 cells at 0.125 to 0.25 uM after 7 days by crystal violet staining based assay. It counts as functional, cell-based. Put shortly: (§2)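 Clonogenic long-term growth assay: A375 or B16F10 cells grown under continuous compound exposure for 7 days, then colonies quantified; mean ± sd, n = 3, two-way ANOVA.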

The test system of series [3] is B16-F10. The experiment in a line: Induction of apoptosis in mouse B16F10 cells assessed as early apoptotic cells at 2 uM after 48 hrs by Annexin V-FITC/propidium iodide staining based flow cytometry (reference value: 0.022%). It is filed as functional. In general terms: In flow cytometry, cells or beads pass a laser one at a time.
The species named for series [4] is Homo sapiens. The experiment in a line: Inhibition of Wnt/beta-catenin signaling pathway in human A375 cells assessed as reduction in c-Myc protein expression after 48 hrs by Western blot analysis. It is filed as cell-based. Put shortly:
as §1

The subject of series [5] is A-375. The series can be described thus: Inhibition of ALDH+ subpopulation of human A375 cells assessed as ALDH+ cells at 0.5 after 48 hrs by flow cytometry (reference value: 25.7%). On the set-up: scale not given: the % may be the effect or the level left. It counts as functional.
For series [6], the system named is A-375. The experiment in a line: Downregulation of beta-catenin protein expression in human A375 cells after 48 hrs by Western blot analysis. It is filed as functional, cell-based. In outline:
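Cells treated with compound at different concentrations for 48 h. Western blot for STAT3, p-STAT3, β-catenin and c-Myc.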

Series [7] deals with Mus musculus. The series can be described thus: Toxicity in C57BL/6J mouse implanted with mouse B16F10 cells assessed as change in body weight at 15 mg/kg/day, ip measured daily for 24 days. The following applies: in vivo, 576 h. It counts as organism-based. Put shortly: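 C57BL/6J mice carrying subcutaneous B16F10 cell grafts; vehicle and treated groups (n = 5) followed for body weight, with tumours dissected and weighed on day 24; mean ± sd, two-way ANOVA.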

Series [8] relates to B16-F10. The experiment in a line: Induction of apoptosis in mouse B16F10 cells assessed as upregulation of p53 expression after 48 hrs by Western blot analysis.
In series [9] the test system is B16-F10. The series can be described thus: Antitumor activity against mouse B16F10 cells implanted in C57BL/6J mouse assessed as tumor growth inhibition at 15 mg/kg/day, ip measured after 24 days. It is filed as functional, organism-based. In outline:
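C57BL/6J mice injected subcutaneously with B16F10 cells and treated with vehicle or compound. Tumor volume and body weight followed, and tumors dissected and weighed on day 24. Mean ± sd, n = 5, two-way ANOVA.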

Series [10] has as its system A-375. The experiment in a line: Induction of apoptosis in human A375 cells assessed as upregulation of p53 expression after 48 hrs by Western blot analysis.
In series [11] the test system is B16-F10. The experiment in a line: Inhibition of ALDH+ subpopulation of mouse B16F10 cells assessed as ALDH+ cells at 0.5 after 48 hrs by flow cytometry (reference value: 26.7%). It is filed as functional. On the set-up: scale not given: the % may be the effect or the level left.
For series [12], the system named is B16-F10. The experiment in a line: Inhibition of tumor sphere formation ability of mouse B16F10 cells at 0.25 to 0.5 uM pretreated for 48 hrs followed by cell culture for 7 days. It counts as functional, cell-based. Put shortly: (§3)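 A375 or B16F10 cells pretreated with or without compound for 48 h, collected and replated on ultra-low attachment surfaces; after 7 days of culture, sphere number and size scored; mean ± sd, n = 3, two-way ANOVA.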

The subject of series [13] is B16-F10. The series can be described thus: Induction of apoptosis in mouse B16F10 cells assessed as early apoptotic cells at 1 uM after 48 hrs by Annexin V-FITC/propidium iodide staining based flow cytometry (reference value: 0.022%). It counts as functional.
Series [14] deals with B16-F10. The experiment in a line: Antiproliferative activity against mouse B16F10 cells after 48 hrs by MTT assay. It counts as functional, cell-based. Particulars: B16-F10, 48 h. For orientation: Tetrazolium dyes change colour on reduction, which living cells bring about.
The test system of series [15] is A-375. The series can be described thus: Inhibition of tumor sphere formation ability of human A375 cells at 0.25 to 0.5 uM pretreated for 48 hrs followed by cell culture for 7 days. It is filed as functional, cell-based. In outline: as §3
The subject of series [16] is B16-F10. The series can be described thus: Inhibition of colony formation in mouse B16F10 cells at 0.125 to 0.25 uM after 7 days by crystal violet staining based assay. It is filed as functional, cell-based. In outline:
as §2

Series [17] relates to A-375. The series can be described thus: Induction of apoptosis in human A375 cells assessed as necrotic cells at 2 uM after 48 hrs by Annexin V-FITC/propidium iodide staining based flow cytometry (reference value: 2.39%). It counts as functional.
Series [18] concerns A-375. The series can be described thus: Antimigratory activity against human A375 cells at 0.25 uM after 24 to 48 hrs by wound healing assay. It is filed as functional, cell-based. Put shortly:
(§4)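 Wound-healing scratch assay on cells treated with or without compound (0.25 μM). Images recorded at 0, 24 and 48 h, and migration distance quantified. Mean ± sd, n = 3, two-way ANOVA.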

For series [19], the system named is A-375. The series can be described thus: Inhibition of CD133+ sub-population of human A375 cells assessed as CD133+ cells at 0.25 after 48 hrs by flow cytometry (reference value: 4.54%). It is filed as functional. On the set-up: scale not given: the % may be the effect or the level left.
The test system of series [20] is B16-F10. The series can be described thus: Antimigratory activity against mouse B16F10 cells at 0.25 uM after 24 to 48 hrs by wound healing assay. It counts as functional, cell-based. In outline: as §4
Series [21] deals with A-375. The series can be described thus: Induction of apoptosis in human A375 cells assessed as upregulation of Bax expression after 48 hrs by Western blot analysis.
The subject of series [22] is A-375. The experiment in a line: Induction of apoptosis in human A375 cells assessed as upregulation of cleaved PARP expression at 0.5 to 4 uM after 48 hrs by Western blot analysis. It is filed as functional, cell-based. In outline: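 Cells treated with compound at different concentrations (0.5-4 μM) for 48 h. Lysates probed by Western blot for cleaved PARP, active caspase-3, Bax and p53.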

With `CC[C@H](C)[C@H](NC(=O)OCc1ccccc1)C(=O)N[C@@H](CC(C)C)C(=O)N[C@@H](CC(C)C)C(=O)N[C@@H](C)/C=C/C(=O)N1C(=O)C=C(OC)[C@@H]1C(C)C`, the inhibition result in series [1] and in series [4] was “Dose-dependent effect” each time. Besides, the inhibition result in series [2], in series [12], in [15] and in series [16] was “Active” each time. The Activity is 31.8% in series [3]; 8.81% in [5]; “Dose-dependent effect” in series [6]; “Non-Toxic” in series [7]; 11.8% in series [11]; 8.74% in [13]. Further, the Activity in series [17] is given as 2.87%; in series [19] it was 1.25%. The p53 upregulation entry in series [8] and in series [10] was “Dose-dependent effect” throughout. Also, the TGI entry in [9] was “Active”. This compound also returned an IC50 in [14] of 0.522 µM. For the same compound, the result in series [18], in series [20] and in series [22] was Active. In addition, the Bax upregulation entry in series [21] was “Dose-dependent effect”.
